These results are taken from ChEMBL document CHEMBL1122845, “Inhibitors of blood platelet aggregation. Effects of some 1,2-benzisothiazol-3-ones on platelet responsiveness to adenosine diphosphate and collagen” (J Med Chem, 1985).

Test [1] has as its system Cavia porcellus. Kind of test: Ex vivo inhibition of ADP induced guinea pig platelet aggregation following 0.08 mmol/kg administration. It is filed as functional. Put shortly:
(§1)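 Fasted male rats (~200 g) or guinea pigs (~300 g), n=5-10, dosed orally (5 mL/kg) in 1% methylcellulose; methylcellulose alone as control. Killed with CO2 after 2 h. Vena cava blood citrated (102 mM rat, 129 mM guinea pig); PRP adjusted to 800000/µL (rat) or 500000/µL (guinea pig). EC25 for first-phase ADP aggregation (max 8 µM) interpolated from two 2-fold-spaced ADP levels. Dose ratio = treated/control mean EC25; Student's t-test. Some groups tested as pooled PRP.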

Test [2] concerns Cavia porcellus. Nature of the test: The compound was tested ex vivo at a dose of 0.08 mmol/kg or collagen induced platelet aggregation in guinea pig. It is filed as functional. Put shortly: (§2)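 Male rats (~200 g) or guinea pigs (~300 g), overnight fasted, n=5-10, received compound orally in 1% methylcellulose (5 mL/kg); vehicle-only controls. After 2 h, CO2 kill and vena cava blood into citrate (102 mM rat, 129 mM guinea pig). PRP set to 800000/µL (rat) or 500000/µL (guinea pig). Collagen EC50 (response of 50 mm; max 50 µg/mL) interpolated from a log plot. Dose ratio = treated/control mean EC50; t-test. Pooled PRP sometimes used.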

Test [3] concerns Cavia porcellus. Nature of the test: The compound was tested ex vivo at a dose of 0.15 mmol/kg for ADP induced platelet aggregation in guinea pig. Type of test: functional. Put shortly:
as §1

The species named for test [4] is Homo sapiens. Nature of the test: (§3) In vitro inhibitory activity against human platelet aggregation in the presence of collagen. Type of test: functional. Put shortly:
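Aggregation measured photometrically in human citrated PRP (350000 platelets/µL, stirred at 1100 rpm). Compound or saline preincubated 3 min at 37 °C. Collagen at a just-maximal level chosen for each sample (typically 0.7-1.4 µg/mL). Maximum increase in light transmission measured. IC50 = concentration giving 50% inhibition.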

The test system of test [5] is Rattus norvegicus. Nature of the test: The compound was tested at a dose of 0.15 mmol/kg ex vivo for ADP induced platelet aggregation in rat. It is filed as functional. Put shortly: as §1
The test system of test [6] is Rattus norvegicus. Nature of the test: The compound was tested at a dose of 0.15 mmol/kg ex vivo for collagen induced platelet aggregation in rat. Type of test: functional. In outline:
as §2

Test [7] concerns Cavia porcellus. Nature of the test: The compound was tested ex vivo at a dose of 0.15 mmol/kg for collagen induced platelet aggregation in guinea pig.
The test system of test [8] is Cavia porcellus. Kind of test: The compound was tested ex vivo at a dose of 0.3 mmol/kg for ADP induced platelet aggregation in guinea pig. Type of test: functional. In outline: as §1
Test [9] concerns Cavia porcellus. Kind of test: The compound was tested ex vivo at a dose of 0.3 mmol/kg for collagen induced platelet aggregation in guinea pig. It is filed as functional. Put shortly:
as §2

Test [10] concerns Cavia porcellus. Kind of test: The compound was tested ex vivo at a dose of 0.08 mmol/kg for ADP induced platelet aggregation in guinea pig. It is filed as functional. In outline:
as §1

In test [11] the test system is Cavia porcellus. Kind of test: The compound was tested ex vivo at a dose of 0.08 mmol/kg for collagen induced platelet aggregation in guinea pig. It is filed as functional. Put shortly: as §2
For test [12], the species on record is Homo sapiens. The description is as §3. It is filed as functional, organism-based.
For test [13], the system named is Rattus norvegicus. Nature of the test: The compound was tested ex vivo at a dose of 0.15 mmol/kg for ADP induced platelet aggregation in rat. Type of test: functional. Put shortly:
as §1

Test [14] relates to Rattus norvegicus. Kind of test: The compound was tested ex vivo at a dose of 0.15 mmol/kg for collagen induced platelet aggregation in rat. It is filed as functional. Put shortly:
as §2

Test [15] concerns Rattus norvegicus. Kind of test: The compound was tested ex vivo at a dose of 0.3 mmol/kg for ADP induced platelet aggregation in rat. It is filed as functional. Put shortly:
as §1

The test system of test [16] is Rattus norvegicus. Kind of test: The compound was tested at a dose of 0.3 mmol/kg ex vivo for collagen induced platelet aggregation in rat. Type of test: functional. In outline: as §2
The subject of test [17] is Cavia porcellus. Kind of test: The compound was tested ex vivo at a dose of 0.15 mmol/kg for collagen induced platelet aggregation in guinea pig. It is filed as functional. Put shortly: as §2
Test [18] concerns Rattus norvegicus. Nature of the test: The compound was tested ex vivo at a dose of 0.15 mmol/kg for ADP induced platelet aggregation in rat.
Test [19] deals with Cavia porcellus. Nature of the test: The compound was tested ex vivo at a dose of 0.15 mmol/kg for ADP induced platelet aggregation in guinea pig.
Test [20] concerns Cavia porcellus. Kind of test: The compound was tested ex vivo at a dose of 0.02 mmol/kg for collagen induced platelet aggregation in guinea pig. It is filed as functional. In outline:
as §2

The subject of test [21] is Cavia porcellus. Nature of the test: The compound was tested ex vivo at a dose of 0.04 mmol/kg for ADP induced platelet aggregation in guinea pig. Type of test: functional. Put shortly: as §1
Test [22] relates to Rattus norvegicus. Nature of the test: The compound was tested ex vivo at a dose of 0.08 mmol/kg for ADP induced platelet aggregation in rat. Type of test: functional. Put shortly: as §1
Test [23] has as its system Rattus norvegicus. Kind of test: The compound was tested ex vivo at a dose of 0.04 mmol/kg for ADP induced platelet aggregation in rat. Type of test: functional. In outline: as §1
The test system of test [24] is Rattus norvegicus. Nature of the test: The compound was tested ex vivo at a dose of 0.04 mmol/kg for collagen induced platelet aggregation in rat. Type of test: functional. In outline: as §2
Test [25] concerns Rattus norvegicus. Kind of test: The compound was tested ex vivo at a dose of 0.08 mmol/kg for collagen induced platelet aggregation in rat. It is filed as functional. Put shortly:
as §2

Test [26] concerns Rattus norvegicus. Nature of the test: The compound was tested ex vivo at a dose of 0.15 mmol/kg for collagen induced platelet aggregation in rat.
In test [27] the test system is Cavia porcellus. Kind of test: The compound was tested ex vivo at a dose of 0.04 mmol/kg for ADP induced platelet aggregation in guinea pig.
For test [28], the system named is Homo sapiens. Nature of the test: The compound was tested ex vivo at a dose of 0.1 mmol/kg for ADP induced platelet aggregation in rat.

Where a name gives a salt, the structure may show the parent alone. Where only a bound is given, the exact number is not on record here.

Regarding `O=c1c2ccccc2sn1CCCCCN1CC2CCC(CC2)C1`, the Activity in the test with Cavia porcellus [1] is given as 1.2; in the test with Cavia porcellus [2], 2.8.

By IC50 is commonly meant the concentration that inhibits the measured activity by half. `O=c1c2ccccc2sn1CCN1CCCC1`: the Activity in the test on Cavia porcellus [3] came out at 1.9; in the test with Rattus norvegicus [5], 0.9; in the test on Rattus norvegicus [6], 2.3; in the test on Cavia porcellus [7], 13.9. Further, the IC50 in the test listed under Homo sapiens [4] was 30 µM.

On to `COc1cc2sn(CCN3CC4CCC(CC4)C3)c(=O)c2cc1OC`, for which the Activity was determined as 1 in the test with Cavia porcellus [8]; 1.9 with Cavia porcellus [9]; 1.3 in the test on Cavia porcellus [3]; 1.1 in the test with Cavia porcellus [10]; 1.7 with Cavia porcellus [11]; 1.4 in the test with Rattus norvegicus [13]. Moreover, the Activity is reported as 2.9 in the test on Rattus norvegicus [14], 1.9 in the test with Rattus norvegicus [15], above 5.8 in the test with Rattus norvegicus [16] and 1.6 in the test with Cavia porcellus [17]. Besides, the IC50 in the test filed under Homo sapiens [12] amounted to 110 µM.

Turning to `CCN(CC)CCn1sc2cc(OC)c(OC)cc2c1=O`, the values for the Activity in the test with Rattus norvegicus [14], in the test with Rattus norvegicus [18] and with Cavia porcellus [19] were 1.5, 2.2 and 1.1, respectively. In addition, the “collagen EC50 dose ratio (treated/control)” value in the test on Cavia porcellus [17] is recorded as above 47.

For `O=C1C(CC[S+]([O-])c2ccccc2)C(=O)N(c2ccccc2)N1c1ccccc1` (stereo not drawn) [SULFINPYRAZONE], the Activity in the test on Cavia porcellus [3] is 1.1; in the test with Cavia porcellus [20], 2.9; in the test on Cavia porcellus [10], 1.6; with Cavia porcellus [11], 6.2; with Cavia porcellus [21] it was 1.1; in the test on Rattus norvegicus [22] it was 1.2. The Activity in the test on Rattus norvegicus [14] came out at 1.1; in the test on Rattus norvegicus [23] it was 1; in the test with Rattus norvegicus [24], 1.3; with Cavia porcellus [17] it was 3.2; with Rattus norvegicus [25] it was 1.8; with Rattus norvegicus [26] it was 1.2. For the same compound, in the test on Cavia porcellus [27], the Activity was 1.1. In addition, the IC50 in the test filed under Homo sapiens [4] worked out at 870 µM.

As for `Clc1ccccc1CN1CCc2sccc2C1` [TICLOPIDINE HYDROCHLORIDE], the IC50 in the test listed under Homo sapiens [12] is 1060 µM; with Homo sapiens [28], 2000 µM.
